In ChEMBL document CHEMBL4513216, “Probing the Open Global Health Chemical Diversity Library for Multistage-Active Starting Points for Next-Generation Antimalarials” (ACS Infect Dis, 2020):

Assay: Toxicity liver stage against HepG2, at 10uM
Type: cell-based
Design: test concentration 10 uM, cell line HepG2-A16-CD81EGFP
Settings: human, HepG2-A16-CD81EGFP cells; read-out: INHIBITION
Method in brief: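 Uninfected HepG2-A16-CD81EGFP cells, 3 × 10^3 per well, 1536-well, plated on prespotted compound at 10 μM final, parasite-free screening media added to match infected plates; puromycin 10 μM positive, DMSO 0.5% negative; run in parallel with 48 h PbLuc assay at 37 °C, 5% CO2; viability by CellTiter-Glo luminescence, normalized to controls.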

Row | SMILES | cytotoxicity at 10 µM [%]
1 | CC(C)CNC1(Cc2cc(-c3ccccc3)on2)COC1 | 1.74
2 | COc1ccc2c(c1)nc1n2[C@@H](CNCc2ccccc2)COC1 | -0.201
3 | CCOC(=O)Cn1c(=O)c(OCC)nc2cnccc21 | 4.25
4 | COCCn1cc(C(=O)NC2CCS(=O)(=O)C2)c2ccccc2c1=O (stereo unspecified) | -4.17
5 | CCCN1CCc2nc(SCc3ccccc3F)[nH]c(=O)c2C1 | -2.62
6 | CN1CCN(c2cc(NC(=O)c3cnccn3)ncn2)CC1 | -1.23
7 | COC(=O)c1sccc1S(=O)(=O)NCCC(O)c1ccoc1 (stereo unspecified) | -2.64
8 | COc1cc(N2CC3(CCN(S(=O)(=O)C4CC4)C3)C2)ncn1 | 7.34
9 | Fc1cnc(N2CCO[C@H]3CN(CC4CCOC4)C[C@H]32)nc1 (stereo partly specified) | 12.3
10 | O=C(O)C1CCN(c2ccc(Sc3ccc(Br)cc3)nn2)CC1 | 9.14
11 | CCC(=O)N1CCC(c2nc(N3CCCCC3)ncc2S(C)(=O)=O)CC1 | 4.03
12 | Cc1cc(C)nc(N2CC[C@H](Oc3ccccc3F)[C@@H](O)CC2)n1 | 3.72
13 | CC(C)c1cc(C(F)(F)F)n2nc(C3CCN(S(C)(=O)=O)C3)cc2n1 (stereo unspecified) | -1.14
14 | CN(C)Cc1ccnc(C2CN(CCCc3ccccc3)CCO2)n1 (stereo unspecified) | -6.36
15 | NC(=O)C1CN(C(=O)Cc2cccnc2)CCN(C2CCOCC2)C1 (stereo unspecified) | -9.58
16 | CNC(=O)C1CN(C(=O)COc2ccccc2)Cc2cn(C)nc21 (stereo unspecified) | -10.4
17 | Cc1nc(NC2CCCC2)cc(C2CCN2C(=O)c2cccnc2)n1 (stereo unspecified) | 0.848
18 | O=C(CN1CCOCC1)Nc1cc(C(F)(F)F)ccc1-n1cccc1 | 8.32
19 | CCC(=O)N1CCC(NCc2cc(C(F)(F)F)ccc2Cl)C1 (stereo unspecified) | -4.04
20 | O=C(O)CCNC(=O)C1(c2cccc(Br)c2)CCOCC1 | 6.92
21 | OCCN1CCN(Cc2cc(Cl)cc3cccnc23)CC1 | -8.12
22 | O=C1C(Sc2cnn[nH]2)CCCN1c1ccccc1F (stereo unspecified) | 24.9
23 | O=C(CSCc1ccccn1)NCC1CC1 | -3.42

Row | SMILES | cytotoxicity at 10 µM [%]
24 | O=C(C1CCOC1)N1CCN(CC2CC2)c2ccccc21 (stereo unspecified) | 8.93
25 | CCn1ccnc1CN1CCN(c2nccc(OC)n2)CC1C (stereo unspecified) | -17.9
26 | CC(C)NC(=O)NC(=O)C(C)N1CCN(C2CCN(C(C)C)CC2)CC1 (stereo unspecified) | -15.5
27 | CCc1nnc(NC(=O)N(CCOC)Cc2ccc(C)o2)s1 | -18.8
28 | CCOc1c(F)cccc1C(=O)N(CC)C(C)c1cccnc1 (stereo unspecified) | 11.8
29 | CC(C)c1nc2n(n1)CC(NCc1cc3ccccc3o1)CC2 (stereo unspecified) | -3.61
30 | CCc1nc(C)c(C(C)N(C)CCc2ccccn2)s1 (stereo unspecified) | -6.51
31 | CCOCCCC(=O)NCc1ccc(N2CCCCC2)cc1 | -4.06
32 | O=C1NCC(C(=O)N(Cc2ccc(C(F)(F)F)cc2)C2CC2)N1 (stereo unspecified) | 4.54
33 | CC1(NC(=O)Cc2cccs2)CCS(=O)(=O)C1 (stereo unspecified) | 8.39
34 | COc1cccc(CNc2cc(CO)ccc2Cl)c1 | -13.3
35 | CCN(C(c1cccnc1)c1ccc2c(c1)CCC2)S(C)(=O)=O (stereo unspecified) | 5.82
36 | c1ccc2nc(N3CCCC3c3nnc4n3CCCCC4)cnc2c1 (stereo unspecified) | -1.63
37 | CCN1CCC(NC(=O)NCC(O)c2ccc(Cl)c(F)c2)CC1 (stereo unspecified) | -3.82
38 | COc1ccc(-c2ccc(C(=O)NS(C)(=O)=O)c(F)c2)cc1 | 5.7
39 | CCc1noc(CCCC(=O)N2CCCC(c3ccn[nH]3)C2)n1 (stereo unspecified) | -0.799
40 | COc1ccc(S(=O)(=O)NC2(CC(N)=O)CCC2)cc1 | 11.7
41 | CCOc1cc(CNC(=O)C(C#N)c2nc(C)cs2)ccc1OC(F)F (stereo unspecified) | 8.61
42 | O=C(c1ncncc1Cl)N1CCC2(CCCC2)CC1 | 1.06
43 | CC(CO)(NC(=O)Nc1nnc(C2CC2)s1)C1CCCCC1 (stereo unspecified) | 20
44 | COc1cc(N2CCC3(CC2)C(c2ccncc2)CC(=O)N3C)ncn1 (stereo unspecified) | -107
45 | Cn1cnc(-c2nc(C(=O)NCCN3CCOCC3)c3ccccn23)c1 | -103
46 | COCC(=O)N1CC[C@@H]2CN(Cc3cccnc3)S(=O)(=O)[C@@H]2CC1 | -113

Row | SMILES | cytotoxicity at 10 µM [%]
47 | Fc1ccccc1CN1C[C@@H]2OCCN(c3ncccn3)[C@@H]2C1 | -74
48 | O=C(Cc1ccsc1)N1CCc2ncc(Cn3cccn3)n2CC1 | -81.5
49 | COCCO[C@H]1CCN(C(=O)c2cnoc2C)[C@H]1Cc1cnn(C)c1 | -69.6
50 | CNC(=O)[C@@]12CCO[C@@H]1CCN(S(=O)(=O)c1ccccc1)C2 | -74.8
51 | Cn1cc(CN2CCCC3(CCN(Cc4cccnc4)C3=O)C2)cn1 (stereo unspecified) | -3.99
52 | CNc1nc2c(s1)C(=O)CN(C(=O)NCc1ccccc1)C2 | 24.4
53 | CN(Cc1ccsc1)c1nc(-c2ccccn2)nc2c1CCNCC2 | -6.18
54 | CC(=O)N[C@@H]1CN(C(=O)c2ccncc2)C[C@H]1c1ccc(C)cc1 | 4.58
55 | Cc1cc(CN2CCC(C3CCN(Cc4cccnc4)CC3)C2)[nH]n1 (stereo unspecified) | 11
56 | CCc1ccccc1-c1cc(C)nc(N)n1 | 1.12
57 | CCc1nnc(CN2CCC3(CCC(=O)N(C4CCCC4)C3)CC2)o1 | -5.16
58 | CCn1ccnc1CN(C)C(C(=O)O)c1ccc(C(C)(C)C#N)cc1 (stereo unspecified) | -9.1
59 | CSc1cccc(CNC(=O)[C@H]2CNC[C@@H](C(=O)N3CCOCC3)C2)c1 | -6.91
60 | Cc1cc2[nH]c(CN3CCOC(c4ccc(F)cc4)C3)cc(=O)n2n1 (stereo unspecified) | -4.89
61 | COc1cccc2c1OCC(CNc1ccc(C)nn1)C2 (stereo unspecified) | 8.62
62 | CC1=NOC(C(=O)N(C)CCCn2nc(C)cc2C)C1 (stereo unspecified) | 3.53
63 | O=C(CCc1cc2n(n1)CCCN(C(=O)c1ccncc1)C2)NC1CC1 | 12.2
64 | N[C@H]1CN(S(=O)(=O)N2CCCCCC2)C[C@@H]1c1ccccc1 | 2.14
65 | Clc1ccccc1Cc1noc(CN2CCCC(CN3CCCC3)C2)n1 (stereo unspecified) | -3.15
66 | O=C(CCCn1cncn1)N1CCC2(CCCN(C3CCCC3)C2=O)C1 (stereo unspecified) | -1.8
67 | CCOC(=O)CC1CCCCN1C(=O)CCc1cc(Cl)no1 (stereo unspecified) | 6.95
68 | Cc1ocnc1C(=O)N[C@H]1CN(CC2CCC2)C[C@@H]1C(C)C | -2.94
69 | Cc1cc(C)c2c(N(C)CC3CCN(CC(C)C)C3)ncnc2n1 (stereo unspecified) | 1.61

Row | SMILES | cytotoxicity at 10 µM [%]
70 | FC(F)(F)C1CN(Cc2cccc(OCc3ccccn3)c2)CCO1 (stereo unspecified) | 1.48
71 | Cn1cccc1-c1cc(C(=O)NCCc2nnc(N)s2)[nH]n1 | -7.22
72 | OCc1ccc(-c2nccn2CCC2=CCCCC2)o1 | 4.19
73 | Cc1cc(-c2ccncc2)ccc1OCC(N)=O | 18.1
74 | CN(C)S(=O)(=O)N1CCN(c2ccnc(N3CCCCC3)n2)CC1 | -1.48
75 | CC(C)(C)CN1CCCC2(CCN(C(=O)c3ccc(O)nc3)C2)C1 (stereo unspecified) | -0.937
76 | N[C@@H](Cc1c[nH]cn1)C(=O)N1CCC(Oc2ccc(F)cc2)CC1 | 0.828
77 | Cc1cc(C2CCCN(C(=O)c3ccc(Cl)o3)C2)n[nH]1 (stereo unspecified) | -5.02
78 | CCc1cnc(CN(C(C)=O)C2CCN(CCc3ccncc3)C2)o1 (stereo unspecified) | -5.95
79 | O=C1NCC(C(=O)Nc2ncc(Cc3ccc(F)cc3F)s2)N1 (stereo unspecified) | -4.01
80 | O=C(c1cccc2c1OCO2)N1CCCC(n2ccnc2)C1 (stereo unspecified) | -3.29
81 | CN(Cc1noc(C2CC2)n1)C1CCN(CCc2cccs2)C1 (stereo unspecified) | -5.98
82 | OCC1CCCN1c1cc(NCc2ccsc2)ncn1 (stereo unspecified) | 38.8
83 | CC(O)CN(CC(=O)NC1CCCCC1)c1ccccc1 (stereo unspecified) | -6.08
84 | COCCNC(=O)CN1CCN(c2nc(C)cs2)C(C)C1 (stereo unspecified) | -4.03
85 | Cc1nnc(C(C)N2CCN(Cc3ccc(C#N)cc3)CC2)o1 (stereo unspecified) | -12.2
86 | NC(=O)c1cc(C2CCCN(CCCOc3ccccc3)C2)n[nH]1 (stereo unspecified) | -12.1
87 | O=C1C(NCc2nnc3n2CCCC3)CCN1CC(F)(F)F (stereo unspecified) | -13.8
88 | COc1cc(S(=O)(=O)N2CCc3ccc(F)cc32)cc(C(=O)O)c1OC | 7.12
89 | COc1cc(C(=O)N2CCCS2(=O)=O)ccc1C | 2.72
90 | O=C(c1cc(Cl)c2c(c1)OCO2)N1CCCC(n2ccnc2)C1 (stereo unspecified) | -6.93
91 | CCCNC(=O)Cn1cc(-c2ccccc2)cn1 | -0.553
92 | Cc1nc(C2CCCN(C(=O)c3cnn(C(C)(C)C)c3)C2)no1 (stereo unspecified) | 0.818

Row | SMILES | cytotoxicity at 10 µM [%]
93 | Cc1cn2nc(N3CCCC3CC(C)(C)C)sc2n1 (stereo unspecified) | 3.46
94 | COc1ccnc(N2CCN(C(=O)Cc3ccc(C#N)cc3)CC2)n1 | 4.09
95 | CC(C)c1nccn1C1CCCN(C(=O)c2ccnc(N(C)C)c2)C1 (stereo unspecified) | 5.1
96 | COc1ccccc1CN(Cc1cccnc1)CC1CCCO1 (stereo unspecified) | 1.03
97 | Cc1oncc1C(=O)N[C@@H]1CN(Cc2ccoc2)C[C@@H]2CCCO[C@@H]21 | -108
98 | c1ccc(NCc2cn3c(n2)CNCC3)nc1 | 9.28
99 | Cn1cc(C2COC3(CCN(C(=O)c4ccccn4)CC3)C2)cn1 (stereo unspecified) | -87.1
100 | O=C(CC1CC1)N1CCc2ncc(CN3CCOCC3)n2CC1 | -80.6
101 | c1coc(CN2CCC(c3ccc4c(c3)OCO4)CC2)c1 | -1.55
102 | CNC(=O)C1Cn2ccnc2C2(CCN(Cc3cccnc3)CC2)O1 (stereo unspecified) | -3.37
103 | Cc1ccccc1CN1C[C@@H]2COC[C@]2(CNC(=O)C2CCC2)C1 | -110
104 | Cn1cc(C(=O)N2CC[C@@H]3[C@@H]2CCN3Cc2cccc(F)c2)cn1 | -2.21
105 | Cc1csc(CN2CCC3(CC2)COC(COCC2CC2)C3)n1 (stereo unspecified) | -108
106 | O=C(O)c1c(-c2cncnc2)ncc2c1CCN(CC1CCOC1)C2 (stereo unspecified) | -102
107 | c1csc(CN2CCc3c(CNc4nncs4)cncc3C2)c1 | -70.1
108 | CCCC(=O)N1CCN(CCN(C)C)c2nc(C)ccc2C1 | -73.9
109 | c1ccc(OCc2nnc3n2CCN(CC2CCOCC2)C3)nc1 | 1.65
110 | COc1ccc(CN2CCCn3cnc(COCC4CC4)c3C2)cc1 | 11
111 | c1cncc(N2CCOCC3(CCCN(c4nncs4)C3)C2)c1 (stereo unspecified) | -1.42
